Assay results from ChEMBL document CHEMBL4038313, “Expanding the Antiviral Spectrum of 3-Fluoro-2-(phosphonomethoxy)propyl Acyclic Nucleoside Phosphonates: Diamyl Aspartate Amidate Prodrugs” (J Med Chem, 2017).

How the values were obtained:
[1] = system: Human immunodeficiency virus 1; test: Antiviral activity against CXCR4-tropic HIV-1 NL4-3 infected in human TZM-bl cells assessed as inhibition of virus-induced cytopathic effect preincubated with cells for 30 mins followed by viral infection measured after 48 hrs in presence of p-24 HIV-1 Ag by luciferase reporter gene assay; type: functional, cell-based; details: Human immunodeficiency virus 1, NL4-3, TZM-bl
How it was run: (§1)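 TZM-bl cells, 1 × 10^4 per well in DMEM with 10% FBS and 10 mM […], incubated 30 min at 37 °C with compound. Then HIV-1 NL4.3 (X4) or BaL (R5) added at 100 pg p24 Ag per well. After 48 h, cells lysed with luciferase substrate. Tat-induced luminescence read after 10 min dark incubation as a measure of replication.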

[2] = system: Human immunodeficiency virus 1; test: Antiviral activity against CCR5 tropic HIV1 BaL infected in human TZM-bl cells assessed as inhibition of virus-induced cytopathic effect preincubated with cells for 30 mins followed by viral infection measured after 48 hrs in presence of p-24 HIV-1 Ag by luciferase reporter gene assay; type: functional, cell-based; details: Human immunodeficiency virus 1, BaL; how it was run: as §1
[3] = Cytotoxicity against human TZM-bl cells assessed as cell viability by tetrazolium dye assay; type: cell-based
[4] = Selectivity index, ratio of CC50 for human TZM-bl cells to EC50 for CXCR4-tropic HIV-1 NL4-3 infected in human TZM-bl cells; type: toxicity, cell-based; details: read-out: Ratio CC50/EC50
[5] = Selectivity index, ratio of CC50 for human TZM-bl cells to EC50 for CCR5 tropic HIV1 BaL infected in human TZM-bl cells; type: toxicity, cell-based; details: read-out: Ratio CC50/EC50
Hepatitis B virus = test: Antiviral activity against HBV ayw1 infected in human HepG2(2.2.15) cells assessed as reduction in viral replication by measuring extracellular viral DNA copy number after 6 days by real-time qPCR method; type: functional, cell-based; details: ayw1, HepG2 2.2.15, 144 h
How it was run: (§2)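 HepG2.2.15 cells (two copies of HBV ayw1 genome), 1.5 × 10^4/well in DMEM with 2% FBS and 380 μg/mL G418. After 16–24 h, compound added in triplicate, medium with compound renewed at day 3. Supernatant collected at day 6, Pronase-treated, and extracellular HBV DNA measured by TaqMan qPCR (precore/core) against an HBV DNA standard curve. EC50/EC90 derived; CC50 by MTS uptake.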

[6] = Cytotoxicity against human HepG2.2.15 cells assessed as cell viability by tetrazolium dye uptake assay; type: cell-based, HepG2 2.2.15
How it was run: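 HepG2.2.15 cells (two integrated copies of HBV ayw1 genome) were seeded at 1.5 × 10^4 cells/well in DMEM with 2% FBS, 380 μg/mL G418, glutamine, antibiotics and nonessential amino acids. After 16−24 h, medium with various compound concentrations was added in triplicate and renewed on day 3. After 6 days of treatment, viability was read by MTS uptake and CC50 was calculated.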

[7] = Selectivity index, ratio of CC50 for HepG2.2.15 cells to EC50 for HBV ayw1 infected in human HepG2(2.2.15) cells assessed as reduction in viral replication by measuring extracellular viral DNA copy; how it was run: as §2
Human betaherpesvirus 5 [8] = test: Antiviral activity against Human cytomegalovirus AD169 infected in HEL cells assessed as inhibition of virus-induced cytopathic effect; type: functional, cell-based; details: Human betaherpesvirus 5, AD169, HEL
How it was run: (§3)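 HEL fibroblast monolayers inoculated with 100 CCID50 HCMV (AD-169, Davis) or 20 PFU VZV (TK+ Oka, TK− 07-1). Adsorbed 1–2 h, inoculum removed, then incubated with compound dilutions. HCMV cytopathicity or VZV plaques scored once untreated infected controls reached completion. EC50 is 50% reduction. SI is CC50/EC50, and the potency ratio is the ratio of EC50s.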

Human betaherpesvirus 5 [9] = test: Antiviral activity against HCMV Davis strain infected in HEL cells assessed as inhibition of virus-induced cytopathic effect; type: functional, cell-based; details: Human betaherpesvirus 5, Davis; how it was run: as §3
Human alphaherpesvirus 3 [10] = test: Antiviral activity against thymidine kinase expressing Varicella-Zoster virus Oka strain assessed as inhibition of plaque formation; type: functional; details: Human alphaherpesvirus 3, strain Oka vaccine; how it was run: as §3
Human alphaherpesvirus 3 [11] = test: Antiviral activity against thymidine kinase deficient Varicella-Zoster virus 07-1 infected in HEL cells assessed as inhibition of plaque formation; type: functional, cell-based; details: Human alphaherpesvirus 3, 07-1, HEL; how it was run: as §3
[12] = Cytotoxic activity against HEL cells assessed as alteration of cell morphology after 3 days by microscopic method; type: cell-based; details: human
How it was run: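 HEL cells with compound; MCC is the lowest concentration giving microscopically detectable alteration of cell morphology.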

[13] = Cytotoxic activity against HEL cells assessed as reduction in cell proliferation after 3 days by coulter counting method; type: cell-based; details: human
How it was run: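 HEL cells seeded at 5 × 10^3/well, grown 24 h, then given compound for 3 days at 37 °C. Cell number counted by Coulter counter. CC50 is 50% reduction of proliferation relative to untreated controls, read from graphic plots.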

[14] = system: Human immunodeficiency virus 1; test: (§4) Antiviral activity against CXCR4-tropic HIV-1 NL4-3 infected in human PHA-stimulated PBMC assessed as inhibition of viral replication by measuring reduction in p24 antigen production preincubated with cells for 30 mins followed by viral infection measured on day 10 post infection in presence of IL-2 by ELISA; type: functional; details: Human immunodeficiency virus 1, NL4-3
How it was run: (§5)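 PBMCs stimulated with 2 μg/mL PHA for 3 days at 37 °C, then 5 × 10^5 cells/ml preincubated 30 min at 37 °C with serial compound dilutions plus 2 ng/mL IL-2. Infected with 1500 pg/well HIV-1 BaL or 500 pg/well other isolates. IL-2 re-added on days 3 and 6. Supernatant p24 Ag measured by ELISA at day 10. EC50 is 50% inhibition of replication.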

[15] = system: Human immunodeficiency virus 1; test: as §4, with “CCR5 tropic HIV1 BaL” for “CXCR4-tropic HIV-1 NL4-3”; type: functional; details: Human immunodeficiency virus 1, BaL; how it was run: as §5
[16] = Cytotoxicity against human PHA-stimulated PBMC assessed as cell viability by tetrazolium dye assay; type: cell-based
[17] = Selectivity index, ratio of CC50 for human PHA-stimulated PBMC to IC50 for CXCR4-tropic HIV-1 NL4-3 infected in human PHA-stimulated PBMC
[18] = Selectivity index, ratio of CC50 for human PHA-stimulated PBMCs to IC50 for CCR5 tropic HIV1 BaL infected in human PHA-stimulated PBMC

Compound	EC50 [1] [µM]	EC50 [2] [µM]	CC50 [3] [µM]	selectivity ratio [4]	selectivity ratio [5]	EC50 (Hepatitis B virus) [µM]	EC90 (Hepatitis B virus) [µM]	CC50 [6] [µM]	Ratio CC50/EC50 [7]	EC50 (Human betaherpesvirus 5 [8]) [µM]	EC50 (Human betaherpesvirus 5 [9]) [µM]	EC50 (Human alphaherpesvirus 3 [10]) [µM]	EC50 (Human alphaherpesvirus 3 [11]) [µM]	MCC at 72 h [12] [µM]	CC50 at 72 h [13] [µM]	IC50 [14] [nM]	IC50 [15] [nM]	CC50 [16] [µM]	Ratio CC50/IC50 [17]	Ratio CC50/IC50 [18]
CCCCCOC(=O)C[C@H](NP(=O)(CO[C@@H](CF)Cn1ccc(N)nc1=O)Oc1ccccc1)C(=O)OCCCCC (stereo partly drawn)	> 54.2	> 54.2	54.2	< 1	< 1	28	91.5	33.5	1	> 32.6	> 32.6	> 32.6	> 32.6	32.6						
Nc1nc2c(ncn2COC(CO)CO)c(=O)[nH]1 [GANCICLOVIR]											16.5			> 391	> 391					
Nc1ccn(C[C@@H](CO)OCP(=O)(O)O)c(=O)n1 [CIDOFOVIR]										2.49	3.74			> 358	> 358					
CCCCCOC(=O)C[C@H](NP(=O)(CO[C@@H](CF)Cn1cc(C)c(=O)[nH]c1=O)Oc1ccccc1)C(=O)OCCCCC (stereo partly drawn)	> 100	> 100	> 100	1	1	47	> 100	34.2	<1	> 31.9	> 31.9	31.9	12.7	31.9						
Cc1cn(C[C@H](CF)OCP(=O)(O)O)c(=O)[nH]c1=O	54.8	> 100	> 100	> 2	1	> 100	> 100	> 100	1	> 338	> 338	> 338	> 338	> 338						
CC(C)OC(=O)[C@H](C)N[P@](=O)(CO[C@H](C)Cn1cnc2c(N)ncnc21)Oc1ccccc1 [TENOFOVIR ALAFENAMIDE]																1	10	1.32	1320	132
Nc1nc(O)c2ncn(C[C@H](CF)OCP(=O)(O)O)c2n1	4.57	6.65	> 100	> 22	> 15	0.49	82.5	> 100	>204	139	62.3	62.3	62.3	> 311		1420	6410	93.1	66	14.5
Nc1ccn(C[C@@H](CF)OCP(=O)(O)O)c(=O)n1	41.9	68.5	> 100	> 2	> 1	> 100	> 100	> 100	1	143	27.1	71.1	71.1	> 356	> 356					
CCCCCOC(=O)C[C@H](NP(=O)(CO[C@H](CF)Cn1ccc(N)nc1=O)Oc1ccccc1)C(=O)OCCCCC (stereo partly drawn)	> 69	> 69	69	< 1	< 1	41.9	> 100	46.3	1	0.76	2.02	3.15	1.32	163	74.7					
Cc1cn(C[C@@H](CF)OCP(=O)(O)O)c(=O)[nH]c1=O	56.8	> 100	> 100	> 2	1	> 100	> 100	> 100	1	> 338	> 338	> 338	338	> 338						
Nc1ccn(C[C@H](CF)OCP(=O)(O)O)c(=O)n1	54.1	> 100	> 100	> 2	1	> 100	> 100	> 100	1	> 356	> 356	> 356	> 356	> 356						
Nc1nc2c(ncn2COCCO)c(=O)[nH]1 [ACYCLOVIR]												3.02	20.7	> 444	> 444					
O=c1[nH]c(=O)n([C@H]2C[C@H](O)[C@@H](CO)O2)cc1/C=C/Br [BRIVUDINE]												0.055	5.21	> 300	> 300					
Nc1ncnc2c1ncn2C[C@H](CF)OCP(=O)(O)O	29.2	30.7	> 100	> 3	> 3	11.2	> 100	> 100	>9	> 328	> 328	172	> 328	> 328		4040	11900	93.9	23	8
Nc1nc(O)c2ncn(C[C@@H](CF)OCP(=O)(O)O)c2n1	4.81	3.79	> 100	> 21	> 26	0.59	42.7	> 100	>169	127	57	15.5	12.5	> 311	65.4	280	1140	36.4	130	32
CCCCCOC(=O)C[C@H](NP(=O)(CO[C@@H](CF)Cn1cnc2c(N)ncnc21)Oc1ccccc1)C(=O)OCCCCC (stereo partly drawn)	0.14	0.11	37.6	269	342	1.06	16.9	33	31	> 31.4	> 31.4	3.81	8.24	157	7.47	26	330	36.1	>1388	109
